For assay [1], the target named is T1, 5-hydroxytryptamine receptor 1A (Rattus norvegicus, UniProt P19327).
T1 sequence (P19327 whole entry): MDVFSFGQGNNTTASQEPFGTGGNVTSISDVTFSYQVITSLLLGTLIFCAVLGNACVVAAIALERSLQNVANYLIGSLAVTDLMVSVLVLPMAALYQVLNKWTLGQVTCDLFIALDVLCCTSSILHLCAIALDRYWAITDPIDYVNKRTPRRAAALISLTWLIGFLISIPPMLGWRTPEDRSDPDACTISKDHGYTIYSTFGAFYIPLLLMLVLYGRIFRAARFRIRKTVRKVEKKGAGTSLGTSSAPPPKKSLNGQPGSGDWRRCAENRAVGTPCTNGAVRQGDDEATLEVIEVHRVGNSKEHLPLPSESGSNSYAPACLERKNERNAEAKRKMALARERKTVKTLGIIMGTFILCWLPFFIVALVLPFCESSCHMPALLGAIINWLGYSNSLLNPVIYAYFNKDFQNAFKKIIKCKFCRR
Kind of assay: In vitro inhibition of [3H]8-OH-DPAT binding to rat 5-HT 1a receptors. Put shortly:
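Rat hippocampal membranes labelled with [3H]-8-OH-DPAT by standard binding methods, in competition with eight to nine test concentrations. Specific binding was over 80% of total. IC50 derived from inhibition of specific radioligand binding by LIGAND analysis.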

Assay [2] has as its target T2, Adrenergic receptor alpha-1 (Rattus norvegicus, UniProt P15823+P23944+P43140).
T2 sequence (P15823 whole entry): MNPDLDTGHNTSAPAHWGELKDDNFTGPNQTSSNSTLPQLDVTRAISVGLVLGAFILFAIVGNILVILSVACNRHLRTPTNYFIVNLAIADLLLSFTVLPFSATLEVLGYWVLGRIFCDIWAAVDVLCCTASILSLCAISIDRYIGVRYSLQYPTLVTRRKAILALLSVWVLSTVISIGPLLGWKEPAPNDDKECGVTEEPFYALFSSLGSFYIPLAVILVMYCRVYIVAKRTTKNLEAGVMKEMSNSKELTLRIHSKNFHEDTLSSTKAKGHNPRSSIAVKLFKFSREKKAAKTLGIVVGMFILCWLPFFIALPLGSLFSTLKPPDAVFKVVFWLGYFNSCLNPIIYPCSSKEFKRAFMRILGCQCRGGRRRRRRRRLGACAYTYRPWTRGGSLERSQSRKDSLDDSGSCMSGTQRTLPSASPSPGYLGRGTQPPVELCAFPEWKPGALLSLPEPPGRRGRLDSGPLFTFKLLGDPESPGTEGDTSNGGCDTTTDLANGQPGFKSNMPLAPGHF
T2 sequence (P23944 whole entry): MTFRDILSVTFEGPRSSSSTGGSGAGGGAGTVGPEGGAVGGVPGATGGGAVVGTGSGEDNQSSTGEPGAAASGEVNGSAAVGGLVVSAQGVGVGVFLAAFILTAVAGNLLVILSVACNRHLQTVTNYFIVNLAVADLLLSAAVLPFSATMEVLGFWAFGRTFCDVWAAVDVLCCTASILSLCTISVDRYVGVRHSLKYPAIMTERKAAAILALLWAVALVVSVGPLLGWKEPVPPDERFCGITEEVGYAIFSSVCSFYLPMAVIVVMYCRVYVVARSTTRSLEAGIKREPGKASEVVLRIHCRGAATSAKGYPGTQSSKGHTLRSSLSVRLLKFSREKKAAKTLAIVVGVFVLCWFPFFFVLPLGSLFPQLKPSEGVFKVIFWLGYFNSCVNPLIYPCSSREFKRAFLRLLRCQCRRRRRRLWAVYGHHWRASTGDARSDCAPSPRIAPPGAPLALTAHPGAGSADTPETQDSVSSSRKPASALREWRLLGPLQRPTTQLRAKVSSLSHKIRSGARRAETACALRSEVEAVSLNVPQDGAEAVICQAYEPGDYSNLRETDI
T2 sequence (P43140 whole entry): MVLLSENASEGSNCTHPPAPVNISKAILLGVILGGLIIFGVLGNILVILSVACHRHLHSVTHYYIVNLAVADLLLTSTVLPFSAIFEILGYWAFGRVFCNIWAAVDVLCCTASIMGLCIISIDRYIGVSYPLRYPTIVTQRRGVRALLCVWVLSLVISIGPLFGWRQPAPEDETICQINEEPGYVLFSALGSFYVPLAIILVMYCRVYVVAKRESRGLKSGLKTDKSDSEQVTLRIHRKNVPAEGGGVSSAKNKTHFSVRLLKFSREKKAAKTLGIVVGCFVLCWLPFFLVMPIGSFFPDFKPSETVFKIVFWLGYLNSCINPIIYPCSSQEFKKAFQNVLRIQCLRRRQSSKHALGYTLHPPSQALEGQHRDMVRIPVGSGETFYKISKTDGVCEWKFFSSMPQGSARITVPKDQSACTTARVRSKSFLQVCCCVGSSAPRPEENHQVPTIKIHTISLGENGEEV
Kind of assay: In vitro inhibition of [3H]prazosin binding to rat alpha-1 adrenergic receptors. In kind it is protein assay. Put shortly: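 [3H]Prazosin displacement in rat brain cortex membranes, standard binding procedure, with eight to nine concentrations of each hydrochloride salt. Specific binding was above 80% of total. LIGAND program used to obtain IC50 from inhibition of specific binding.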

The next assay concerns the target D(2) dopamine receptor (Rattus norvegicus, UniProt P61169). The assay is described as follows: In vitro inhibition of [3H]spiroperidol binding to rat Dopamine D2 receptors.
Assay [3] can be described thus: Selectivity for D2 receptor compared to 5-HT1A receptor.
Assay [4] can be described thus: Selectivity for alpha-1 receptor compared to 5-HT1A receptor.

The values below come from ChEMBL document CHEMBL1132571, “1-aryl-4-[(5-methoxy-1,2,3, 4-tetrahydronaphthalen-1-yl)alkyl]piperazines and their analogues: influence of the stereochemistry of the tetrahydronaphthalen-1-yl nucleus on 5-HT1A receptor affinity and selectivity versus alpha1 and D2 receptors. 5” (J Med Chem, 1999).

pIC50: −log10 of the molar value.

Sequence of D(2) dopamine receptor (P61169 whole entry): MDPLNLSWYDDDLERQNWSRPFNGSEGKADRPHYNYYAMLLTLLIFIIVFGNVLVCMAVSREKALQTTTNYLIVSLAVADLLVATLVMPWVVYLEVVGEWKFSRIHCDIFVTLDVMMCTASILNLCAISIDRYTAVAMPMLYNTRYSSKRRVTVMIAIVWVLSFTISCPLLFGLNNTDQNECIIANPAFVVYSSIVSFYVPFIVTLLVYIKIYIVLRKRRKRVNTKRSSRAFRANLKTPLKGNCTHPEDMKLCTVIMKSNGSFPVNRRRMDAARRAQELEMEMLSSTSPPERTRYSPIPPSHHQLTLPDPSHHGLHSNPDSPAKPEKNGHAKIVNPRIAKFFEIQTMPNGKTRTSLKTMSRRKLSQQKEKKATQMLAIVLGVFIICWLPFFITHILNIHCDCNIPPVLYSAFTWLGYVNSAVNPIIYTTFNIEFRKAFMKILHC

On to `COc1cccc2c1CCC[C@@H]2CCCN1CCN(c2ccccn2)CC1`, for which the results for the pIC50 (in assay [1]; at D(2) dopamine receptor) were 8.35 and 6.06, respectively. In addition, the IC50 in assay [2] worked out at 85 nM. The Selectivity in assay [3] is 196; in assay [4], 19.

Consider `COc1cccc2c1CCC[C@@H]2CCCN1CCN(c2ccccc2)CC1`, for which the negative-log IC50 (pIC50) in assay [1] is 8.37; at D(2) dopamine receptor it was 6.06. In assay [2], this compound displayed an IC50 of 61 nM. Moreover, the Selectivity in assay [3] worked out at 205; in assay [4], 14.

For `COc1cccc2c1CCCC2CCCN1CCN(c2ccccc2)CC1` (configuration not stated), the Selectivity in assay [3] came out at 220; in assay [4], 86.

The compound `COc1ccccc1N1CCN(CCC[C@H]2CCCc3c(OC)cccc32)CC1` showed a pIC50 in assay [1] of 8.80. The same compound showed an IC50 in assay [2] of 0.8 nM.

Compound `COc1ccccc1N1CCN(CCC(=O)N[C@@H]2CCCc3c(OC)cccc32)CC1` had an IC50 in assay [2] of 770 nM. At D(2) dopamine receptor, this compound showed a pIC50 of 6.06.

For `COc1ccccc1N1CCN(CCCNC2CCCc3c(OC)cccc32)CC1` (configuration not stated), the Selectivity in assay [3] came out at 106; in assay [4], 88.

In the case of `COc1ccccc1N1CCN(CCN[C@H]2CCCc3c(OC)cccc32)CC1`, the negative logarithm of the IC50 (pIC50) is 8.15 in assay [1] and 6.19 at D(2) dopamine receptor. Also, the half-maximal inhibitory concentration (IC50) in assay [2] was determined as 228 nM. The Selectivity in assay [3] is 93; in assay [4] it was 33.

On to `COc1cccc2c1CCC[C@H]2CCCN1CCN(c2ccccc2)CC1`, for which the pIC50 in assay [1] is 8.62; at D(2) dopamine receptor it was 6.21. In addition, the IC50 in assay [2] was 950 nM. The figures for the Selectivity in assay [3] and in assay [4] were 254 and 396, respectively.

`NCCCC1(CCCN)CCc2cccc(O)c2C1` had a pIC50 in assay [1] of 8.60.

As for `COc1ccccc1N1CCN(CCNC2CCCc3c(OC)cccc32)CC1` (configuration not stated), the Selectivity in assay [3] amounted to 49; in assay [4] it was 29.

With `COc1ccccc1N1CCN(CCCN[C@@H]2CCCc3c(OC)cccc32)CC1`, the pIC50 in assay [1] was 8.15; on D(2) dopamine receptor, 5.72. In assay [2], this compound gave an IC50 of 1700 nM. The Selectivity in assay [3] amounted to 271; in assay [4] it was 243.

In assay [1], `COc1ccccc1N1CCN(CCC[C@@H]2CCCc3c(OC)cccc32)CC1` gave a pIC50 of 8.89. Moreover, the IC50 in assay [2] was 33 nM.

As to `COc1cccc2c1CCC[C@H]2CCCN1CCN(c2ccccn2)CC1`, the pIC50 in assay [1] was 8.64; on D(2) dopamine receptor it was 6.22. This compound also had an IC50 in assay [2] of 580 nM. In addition, the values for the Selectivity in assay [3] and in assay [4] were 261 and 252, respectively.

As to `COc1cccc2c1CCCC2CCCN1CCN(c2ccccn2)CC1` (configuration not stated), the results for the Selectivity in assay [3] and in assay [4] were 259 and 122, respectively.

With `COc1ccccc1N1CCN(CCN[C@@H]2CCCc3c(OC)cccc32)CC1`, the pIC50 in assay [1] is 8.00; on D(2) dopamine receptor it was 5.49. The compound further yielded an IC50 in assay [2] of 1000 nM. The Selectivity came to 320 in assay [3] and 100 in assay [4].

Regarding `COc1ccccc1N1CCN(CCCN[C@H]2CCCc3c(OC)cccc32)CC1`, the values for the pIC50 (in assay [1]; at D(2) dopamine receptor) were 7.47 and 5.64, respectively. Moreover, in assay [2], the IC50 was 649 nM. Further, the Selectivity is 68 in assay [3] and 19 in assay [4].

On to `COc1ccccc1N1CCN(CCC(=O)N[C@H]2CCCc3c(OC)cccc32)CC1`, for which, in assay [2], the IC50 is listed as 240 nM. Also, the negative logarithm of the IC50 (pIC50) on D(2) dopamine receptor was 5.59.

The pIC50 is the negative decadic logarithm of the IC50, by convention in mol/L. A lower pIC50 goes with a large IC50. The IC50 is the point on the concentration scale where inhibition reaches its midpoint. Higher therefore signals lower potency.
